An excerpt weighted towards active compounds, which were near 4% of everything screened.
Mdm2-MdmX inh = inhibitors of human Mdm2-MdmX association, primary screen, cell-based, luminescence, split luciferase, SaOS-2, uHTS. Protein Mdm4 (Homo sapiens) + E3 ubiquitin-protein ligase Mdm2 (Homo sapiens), …. SaOS-2 split-luciferase Mdm2/MdmX complementation. 330,000 tested, 3% active. inhibition, % at 8 µM;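 active = inhibition of at least 50% at 8 µM in the primary screen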
ABHD5-PLIN5 inh = ABHD5-PLIN5 interaction inhibitors, primary screen, cell lysate, split luciferase complementation, luminescence; Split G. princeps luciferase complementation, 4 h; 360,000 tested, 0.78% active; AID 602281, 2012; Perilipin-5 (Homo sapiens) + 1-acylglycerol-3-phosphate O-acyltransferase ABHD5 (Homo …; inhibition, % at 4 µM;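 active = inhibition above the mean inhibition across every tested compound plus 3 SD, cut at about 22% in these data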
CHOP UPR activ = activators of apoptotic CHOP UPR arm, primary screen, cell-based, CHO-CHOP luciferase reporter, luminescence, uHTS; UPR activation; percent of tunicamycin response over DMSO baseline; activation, % at 10 µM; 330,000 tested, 0.34% active; AID 449763, 2010;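 active = at 10 µM dose, activation of 40% or more, normalized to positive control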
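System: CHO-CHOP luciferase reporter cell line; amount: 500 cells/well; buffer or medium: F12 medium containing 10% fetal bovine serum; incubation: 6 h compound exposure at 37 °C after overnight seeding; measured by: luciferase luminescence after 10 min with Steady-Glo reagent; evaluation: % reporter activation, DMSO baseline versus tunicamycin full activation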
Exocytosis inh = LAMP-1 surface exposure blockers, TALL-104 cells – cell-based, flow cytometry, MLPCN library, primary screen; TALL-104 LAMP-1 surface exposure; cells stimulated with thapsigargin and PMA; AID 651702, 2012; inhibition, % at 10 µM; 360,000 tested, 0.66% active;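 active = inhibition above about 55%, limit read from the data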
UPR XBP1 act = activators of adaptive XBP1 UPR arm, primary screen, cell-based, CHO-XBP1 luciferase reporter, luminescence, uHTS; IRE1-XBP1 UPR activation; percent of tunicamycin response, DMSO as zero; activation, % at 20 µM; 330,000 tested, 0.33% active;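 active = versus positive control, 20 µM dose yields 30% or more activation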
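Material: CHO-XBP1 cells stably carrying IRE1-XBP1-driven luciferase reporter | Medium: F12 with 10% serum | Compound dosing: 20 µM single concentration, DMSO 1% | Incubation: Overnight seeding at 37 °C, 6 h compound treatment at 37 °C | Detection: Steady-Glo luminescence read | Read-out basis: % activation of reporter signal versus tunicamycin and DMSO controls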
CHOP UPR conf = activators of apoptotic CHOP UPR arm, confirmation, cell-based, CHO-CHOP luciferase reporter, single concentration; shares compounds with CHOP UPR activ; CHO-CHOP cells, CHOP-luciferase reporter luminescence; percent of tunicamycin response, DMSO as zero; activation, % at 10 µM; 1,000 tested, 64% active; in the data active = activation above about 33%
XBP1 UPR conf = IRE1-XBP1 UPR arm activators, confirmation, cell-based, CHO-XBP1 luciferase reporter, luminescence, single concentration; shares compounds with UPR XBP1 act; activation, % at 20 µM; 1,000 tested, 63% active; AID 485299, 2010;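 active = reporter signal at least 30% of the positive control's activation in two or more of four replicate wells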
Mdm2-MdmX conf = Mdm2-MdmX complex disruptors, retested hits, confirmation, luminescence, single concentration; shares compounds with Mdm2-MdmX inh; 10,000 tested, 55% active; inhibition, % at 8 µM; Mdm2-MdmX binding, luminescent assay; in the data active = inhibition above about 40%
Full FLuc ctr = full-length luciferase signal inhibition, confirmation, counter-screen for Mdm2/MdmX interaction inhibitor project, cell-based, single concentration, SaOS-2 | shares compounds with Mdm2-MdmX inh | SaOS-2 full-length luciferase counterscreen, luminescence | inhibition, % at 8 µM | 6,200 tested, 77% active | AID 504607, 2011;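 active = mean inhibition at 8 µM reaching about 37%, which flags the compound as non-specific, limit read from the data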;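 note: p53-null SaOS-2 cells with luciferase driven by a doxycycline-inducible promoter; compound on cells about two nights before reading with doxycycline added after day one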
Hits are given with their value; 0 = inactive; - = not tested or not shown.

SMILES	Mdm2-MdmX inh	ABHD5-PLIN5 inh	CHOP UPR activ	Exocytosis inh	UPR XBP1 act	CHOP UPR conf	Mdm2-MdmX conf	Full FLuc ctr	others
CCOC(=O)c1ccoc1CSCC(=O)N1CCN(S(=O)(=O)c2ccc(C)cc2)CC1	0	0	0	0	0	-	-	-
COc1ccc(CNC[C@@H](CCCCN(C)Cc2ccc(OC)cc2)N2C[C@H](c3ccccc3)N(CCc3ccc(Cl)c(Cl)c3)C(=O)C2=O)cc1	99	32	134	0	0	147	100	53
O=C1CC[C@@H](O)CCN1CC[C@H](Sc1ccc(Br)cc1)c1ccccc1	0	0	0	0	0	-	-	-
COC(C/C=C/[C@@H](O)[C@H](C)OCc1ccccc1)OC	0	0	0	0	0	-	-	-
O=C(C[C@@H]1C/C=C/CC[C@H](Cc2ccc(F)cc2)C(=O)OC[C@@H](Cc2ccccc2)NC1=O)N[C@H](CO)Cc1ccccc1	96	0	65	0	152	0	93	0	XBP1 UPR conf=47
O=C(Nc1nc(-c2cc(F)ccc2F)cs1)c1ccccn1	0	0	0	0	0	-	-	-
O=C(Cn1nc(-c2ccco2)ccc1=O)Nc1ccc(Cl)c(Cl)c1	0	0	0	0	0	-	-	-
OC(CNCC1CCCO1)COc1ccc(OCC(O)CNCC2CCCO2)cc1 (centres undefined)	0	0	0	0	0	-	-	-
CN(C)CCCN(C(=O)c1ccc(S(=O)(=O)N2CCc3ccccc3C2)cc1)c1nc2c(F)cc(F)cc2s1	0	0	0	0	0	-	-	-
Clc1nc2c(-c3ccccc3)nnn2c2ccccc12	100	0	60	0	0	0	55	51
COc1ccc(NC(=O)C(=O)N/N=C\c2ccc(CNC(=O)C(=O)Nc3ccc(C)c(C)c3)o2)c(OC)c1	92	-	135	-	50	41	46	95	XBP1 UPR conf=52
Cc1ccc(-c2nnc(-c3ccc(NC(=O)Cc4cccs4)cc3)o2)cc1	78	0	41	0	142	0	0	-	XBP1 UPR conf=52
COc1cccc(/C=N/NC(=O)CNC(=O)COc2ccccc2)c1O	0	0	0	0	0	-	-	-
CC(=O)OCCCNc1cc(Sc2ccc(C)cc2)c2nonc2c1[N+](=O)[O-]	54	0	149	0	0	0	59	68
COc1ccc(/C=C(/NC(=O)/C=C/c2ccccc2)C(=O)O)cc1	0	0	0	0	0	-	-	-
CCOC(=O)/C(=C\c1ccccc1)C(=O)c1cc(C(C)=O)c(Nc2ccccc2)s1	97	0	139	0	60	191	93	45	XBP1 UPR conf=41
CCOc1ccc(/C=C/C(O)=C2/C(=O)NC3(C)CC2c2ccccc2O3)cc1OC (centres undefined)	83	0	46	0	41	0	90	0	XBP1 UPR conf=46
CCOc1ccc2nc(SC3CC(=O)N(c4ccc(OC)cc4)C3=O)sc2c1 (centres undefined)	66	0	45	0	0	0	0	-
Cc1ccc(S(=O)(=O)Nc2cccc3ncccc23)s1	101	0	219	0	0	0	0	-
COc1ccc(-c2cn3cc([N+](=O)[O-])ccc3n2)cc1OC	0	0	0	0	0	-	-	-
Cc1ccc2nc(NC(=O)c3ccc(-c4nc5ccccc5s4)s3)sc2c1	98	0	69	0	66	0	46	84	XBP1 UPR conf=89
O=C(Nc1cccc(-c2cccc(F)c2)c1)C1CCN(Cc2ccco2)CC1	0	0	0	0	0	-	-	-
O=C(Cc1ccc(S(=O)(=O)N2CCOCC2)s1)N1CCN(S(=O)(=O)c2cccc(F)c2)CC1	-	0	-	0	-	-	-	-
O=C(Nc1ccc(O)c2c(=O)cc(-c3cccc(Cl)c3)oc12)c1ccccc1Cl	91	0	52	0	0	46	0	-
Cc1n[nH]c(C)c1CN(C)C(=O)C1CCC(=O)N(CC2CCCCC2)C1 (centres undefined)	0	0	0	0	0	-	-	-
SMILES	Mdm2-MdmX inh	ABHD5-PLIN5 inh	CHOP UPR activ	Exocytosis inh	UPR XBP1 act	CHOP UPR conf	Mdm2-MdmX conf	Full FLuc ctr	others
O=C(Nc1ccc(-c2nc3cc(NC(=O)c4cccs4)ccc3o2)cc1)c1cccs1	60	0	195	0	148	202	0	-	XBP1 UPR conf=324
OC1CCCN(Cc2cccc3ccccc23)C1 (centres undefined)	0	0	0	0	0	-	-	-
C/C(Cl)=C\Cn1c(O)c(N=NC(N)=S)c2ccccc21	0	0	0	0	0	-	-	-
CCC(C)(C)C1CCc2[nH]nc(C(=O)NC3CCCC3)c2C1 (centres undefined)	0	0	0	0	0	-	-	-
COCc1ccc(O)c2ncccc12	60	0	43	0	37	73	0	59
O=C(Cn1ncn2c(cc3ccccc32)c1=O)NCCc1cccs1	0	0	0	0	0	-	-	-
COc1ccc(N=Nc2ccc(O)c3ncccc23)cc1	77	0	153	0	0	148	84	0
O=c1c2cccc3c2c(nn1CN1CCOCC1)-c1ccccc1-3	0	0	0	0	0	-	-	-
CC(C)c1ccc(N2C(=O)CC(Sc3nc4ccccc4o3)C2=O)cc1 (centres undefined)	100	0	199	0	0	95	0	-
CCCNC(=O)c1cccc(COCC(F)(F)C(F)F)c1	0	0	0	0	0	-	-	-
C=CCc1cccc(/C=N/NC(=O)c2ccccc2OC)c1O	66	0	127	0	0	0	70	47
Cn1c(=O)c2c(SCC(=O)Nc3ccccc3F)nc(-c3ccccc3F)nc2n(C)c1=O	71	0	55	0	355	101	0	61	XBP1 UPR conf=73
CN1CCN(c2ccc(NC(=O)c3ccc([N+](=O)[O-])o3)cc2Cl)CC1	64	0	99	0	0	59	50	0
O=C(NCc1ccccc1Cl)c1cccc2c1C(=O)c1ccc(-c3ccc(OC(F)(F)F)cc3)cc1S2(=O)=O	68	0	128	0	164	85	0	-	XBP1 UPR conf=115
C/C(CC(C)(C)C1CCCCC1)=N\NC(N)=S	56	0	72	0	69	43	0	-	XBP1 UPR conf=31

Assay outcomes: PubChem, several laboratories
